From paper PMC4206694 (Journal of Medicinal Chemistry, 2014)

How the values were obtained:
CYP2B6 = target: T1, CYP2B6 (Homo sapiens, UniProt P20813); assay: Cytochrome P450 inhibition, CYP2B6; assay type: in vitro ADME
T1 sequence (P20813 1-491): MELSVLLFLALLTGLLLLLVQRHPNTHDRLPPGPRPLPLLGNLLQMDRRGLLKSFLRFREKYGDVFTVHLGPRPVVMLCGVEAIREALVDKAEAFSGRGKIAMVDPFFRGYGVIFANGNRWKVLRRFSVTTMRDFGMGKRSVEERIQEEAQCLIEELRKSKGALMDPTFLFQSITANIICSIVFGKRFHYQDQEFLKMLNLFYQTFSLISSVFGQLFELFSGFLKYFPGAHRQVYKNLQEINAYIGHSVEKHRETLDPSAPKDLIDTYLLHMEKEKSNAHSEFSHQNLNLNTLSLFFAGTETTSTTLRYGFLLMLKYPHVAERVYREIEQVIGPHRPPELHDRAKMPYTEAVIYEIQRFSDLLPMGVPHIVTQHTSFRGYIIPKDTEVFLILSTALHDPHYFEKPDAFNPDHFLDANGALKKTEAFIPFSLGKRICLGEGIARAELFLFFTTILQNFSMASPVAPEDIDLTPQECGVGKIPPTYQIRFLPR

μ-opioid receptor = μ-opioid receptor (Homo sapiens, UniProt P35372); assay: Psychoactive Drug Screening Program competition binding, μ-opioid receptor; conditions: read-out: IC50 μ-opioid receptor; ligand displacement, PDSP
Sequence of μ-opioid receptor (P35372 whole entry, species assumed): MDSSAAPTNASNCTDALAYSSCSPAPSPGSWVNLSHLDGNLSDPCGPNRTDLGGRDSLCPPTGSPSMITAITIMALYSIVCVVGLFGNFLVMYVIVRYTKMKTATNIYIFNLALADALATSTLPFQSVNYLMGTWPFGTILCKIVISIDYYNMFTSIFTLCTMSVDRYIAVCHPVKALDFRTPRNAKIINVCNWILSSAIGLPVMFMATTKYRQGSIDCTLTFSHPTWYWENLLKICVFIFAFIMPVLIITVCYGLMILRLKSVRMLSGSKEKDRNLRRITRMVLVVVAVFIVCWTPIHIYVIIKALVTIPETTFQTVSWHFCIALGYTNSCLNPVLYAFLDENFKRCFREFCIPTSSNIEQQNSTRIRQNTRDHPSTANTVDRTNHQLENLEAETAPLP

CYP2C8 = target: T2, CYP2C8 (Homo sapiens, UniProt P10632); assay: Cytochrome P450 inhibition, CYP2C8; assay type: in vitro ADME
T2 sequence (P10632 1-490): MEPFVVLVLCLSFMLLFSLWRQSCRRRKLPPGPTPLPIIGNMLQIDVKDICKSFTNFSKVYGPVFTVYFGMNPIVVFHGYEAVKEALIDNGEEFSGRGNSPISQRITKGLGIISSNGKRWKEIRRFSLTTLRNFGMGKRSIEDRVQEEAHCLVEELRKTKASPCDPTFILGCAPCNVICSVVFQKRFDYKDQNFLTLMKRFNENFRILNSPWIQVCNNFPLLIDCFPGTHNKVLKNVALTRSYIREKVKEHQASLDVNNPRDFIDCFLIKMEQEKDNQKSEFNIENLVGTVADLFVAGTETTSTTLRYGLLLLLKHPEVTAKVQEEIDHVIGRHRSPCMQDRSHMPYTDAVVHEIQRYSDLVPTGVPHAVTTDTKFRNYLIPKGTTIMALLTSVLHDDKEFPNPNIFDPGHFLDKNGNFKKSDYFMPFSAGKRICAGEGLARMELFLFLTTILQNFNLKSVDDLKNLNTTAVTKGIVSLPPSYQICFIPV

CYP3D6 = CYP3D6 (Homo sapiens, UniProt P10635); assay: Cytochrome P450 inhibition, CYP3D6; assay type: in vitro ADME
Sequence of CYP3D6 (P10635 whole entry): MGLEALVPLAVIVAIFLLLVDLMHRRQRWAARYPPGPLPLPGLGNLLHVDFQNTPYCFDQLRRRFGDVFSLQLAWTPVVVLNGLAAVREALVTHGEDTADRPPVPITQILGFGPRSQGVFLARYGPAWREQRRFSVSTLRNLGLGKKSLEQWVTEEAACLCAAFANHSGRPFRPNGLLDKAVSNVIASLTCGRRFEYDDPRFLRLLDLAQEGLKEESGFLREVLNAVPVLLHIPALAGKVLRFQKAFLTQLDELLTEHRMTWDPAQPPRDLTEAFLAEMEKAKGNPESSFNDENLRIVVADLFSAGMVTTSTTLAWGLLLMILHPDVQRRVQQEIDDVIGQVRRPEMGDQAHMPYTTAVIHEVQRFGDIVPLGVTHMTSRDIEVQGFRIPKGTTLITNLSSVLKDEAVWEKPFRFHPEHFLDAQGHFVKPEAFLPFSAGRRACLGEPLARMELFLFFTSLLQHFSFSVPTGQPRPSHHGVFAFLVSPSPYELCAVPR

CYP3A4 = CYP3A4 (Homo sapiens, UniProt P08684); assay: Cytochrome P450 inhibition, CYP3A4; assay type: in vitro ADME
Sequence of CYP3A4 (P08684 whole entry): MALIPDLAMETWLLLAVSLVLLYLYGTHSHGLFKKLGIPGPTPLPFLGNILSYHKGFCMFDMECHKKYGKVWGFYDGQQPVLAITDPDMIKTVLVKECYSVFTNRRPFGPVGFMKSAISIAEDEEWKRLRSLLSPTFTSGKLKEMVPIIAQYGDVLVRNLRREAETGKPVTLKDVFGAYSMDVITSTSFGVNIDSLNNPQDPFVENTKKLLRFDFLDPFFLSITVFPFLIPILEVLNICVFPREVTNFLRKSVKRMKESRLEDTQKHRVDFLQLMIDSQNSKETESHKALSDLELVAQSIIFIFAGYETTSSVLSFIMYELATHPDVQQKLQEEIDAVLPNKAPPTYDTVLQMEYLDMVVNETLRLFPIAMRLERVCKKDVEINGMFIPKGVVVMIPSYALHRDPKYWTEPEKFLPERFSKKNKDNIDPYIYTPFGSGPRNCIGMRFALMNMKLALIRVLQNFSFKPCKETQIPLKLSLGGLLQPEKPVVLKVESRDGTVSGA

[1] = system: dopaminergic neurons within the SNc; assay: MPTP model of Parkinson's disease; assay type: in vivo, mouse; conditions: BID, 21 days after MPTP; for rescue of TH+ neurons: 10 mg kg^–1 day^–1, IP
Summary of the method: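 Adult male C57Bl/6 mice, individually housed 1 week, received free-base MPTP 30 mg/kg/day IP for 5 days. Compound or vehicle was started on day 6, 24 h after the last MPTP dose, and given twice daily for 21 days. After perfusion and fixation in 4% paraformaldehyde, every fourth section through striatum and SNc was stained for tyrosine hydroxylase. TH+ cells were counted blinded; mean ± SEM.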

[2] = Pharmacokinetic analysis, plasma and brain levels; assay type: in vivo, mouse; conditions: single time point (6 h) after IP 1, 3, 10 or 30 mg/kg, Figure S3
Summary of the method: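 Compound in 5% DMSO/10% cremophor EL/85% D5W (pH 7.2) was dosed to adult mice (0.2 mL total). Mice were killed by CO2. Plasma came from ACD-treated blood spun at 9300g. Brains were rinsed in PBS and homogenized in 3 volumes of PBS. Plasma or lysate (100 μL) was precipitated with 200 μL acetonitrile/0.15% formic acid and spun at 13120g for 5 min. Supernatant was analysed by HPLC/MS/MS.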

[3] = system: newborn hippocampal neurons; assay: In vivo hippocampal neuroprotection assay; set-up: species or system mouse; conditions: for number of surviving newborn hippocampal neurons (BrdU+ cells): ICV 10 μM, Figure 1
Summary of the method: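 Adult (12-week) wild-type […] mice, environmentally deprived, four per group. Compound was infused ICV into the left lateral ventricle by implanted osmotic minipump (0.5 μL/h, 7 days) or given IP twice daily. BrdU 50 mg/kg/day IP for 6 days; perfused 24 h after last BrdU. Anti-BrdU staining after formamide/SSC and HCl unmasking. BrdU+ SGZ/dentate cells counted contralaterally, every fifth section, normalized to dentate gyrus volume.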

CYP2C9 = CYP2C9 (Homo sapiens, UniProt P11712); assay: Cytochrome P450 inhibition, CYP2C9; assay type: in vitro ADME
Sequence of CYP2C9 (P11712 whole entry): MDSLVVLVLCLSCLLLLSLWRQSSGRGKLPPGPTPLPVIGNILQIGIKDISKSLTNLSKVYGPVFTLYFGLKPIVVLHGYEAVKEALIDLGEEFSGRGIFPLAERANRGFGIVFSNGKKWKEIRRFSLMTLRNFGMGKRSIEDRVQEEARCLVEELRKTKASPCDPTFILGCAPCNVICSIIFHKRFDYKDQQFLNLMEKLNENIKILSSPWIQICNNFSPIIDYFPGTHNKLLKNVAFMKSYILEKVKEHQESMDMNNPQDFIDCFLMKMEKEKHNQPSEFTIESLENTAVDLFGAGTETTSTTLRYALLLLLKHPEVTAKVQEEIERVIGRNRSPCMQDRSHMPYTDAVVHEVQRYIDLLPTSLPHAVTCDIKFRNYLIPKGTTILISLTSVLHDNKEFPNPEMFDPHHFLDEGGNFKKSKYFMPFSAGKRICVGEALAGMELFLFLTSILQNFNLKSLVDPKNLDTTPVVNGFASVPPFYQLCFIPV

[4] = system: newborn hippocampal neurons; conditions: cited from earlier work
[5] = cited from earlier work
[6] = system: motor neurons in the spinal cord; conditions: cited from earlier work
[7] = system: dopaminergic neurons within the SNc; conditions: cited from earlier work
[8] = cited from earlier work; remark: listed apart in the source
[9] = cited from earlier work; remark: listed apart in the source
[10] = Long-term treatment tolerability; assay type: in vivo
[11] = system: cerebral cortical neurons; conditions: cited from earlier work

COc1cccc(NC[C@H](F)Cn2c3ccc(Br)cc3c3cc(Br)ccc32)n1 [(−)-15, (S)-N-(3-(3,6-Dibromo-9H-carbazol-9-yl)-2-fluoropropyl)-6-methoxypyridin-2-amine]
CYP2B6 sensitivity (CYP2B6): insensitive | IC50 (μ-opioid receptor): 8.2 µM | CYP2C8 sensitivity (CYP2C8): insensitive | CYP3D6 sensitivity (CYP3D6): insensitive | CYP3A4 sensitivity (CYP3A4): insensitive | neuroprotective activity in MPTP model (enantiomers) ([1]; IP, Figure 3): strongly protective | plasma and brain concentrations compared with racemic 15 [2]: indistinguishable | enantiomer-specific neuroprotective activity in mouse model of neurogenesis ([3]; pure enantiomers dosed ICV 7 days, Figure 2): highly active | CYP2C9 sensitivity (CYP2C9): insensitive

OC(CNc1ccccc1)Cn1c2ccc(Br)cc2c2cc(Br)ccc21 (stereo not drawn) [compound 1]
number of surviving newborn hippocampal cells ([4]; unbiased in vivo screen, 1 week): approximately doubled | antidepressant effect [5]: antidepressant activity | motor neuron cell death in spinal cord of G93A SOD1 transgenic mice [6]: minimize motor neuron cell death in the spinal cord | protection of neurons in the substantia nigra, MPTP mouse model [7]: protect neurons in the substantia nigra | neuroprotective effect in retinal degeneration [8]: neuroprotective effects | neuroprotective effect in age-related cognitive decline [9]: neuroprotective effects

COc1cccc(NCC(F)Cn2c3ccc(Br)cc3c3cc(Br)ccc32)c1 (stereo not drawn) [compound 2]
impact on weight, behavior, or appearance ([10]; up to 40 mg kg^–1 day^–1 for 21 days): no negative impact on the weight, behavior, or appearance | activity in the in vivo hippocampal neuroprotection assay ([4]; previous studies): substantially improved the activity | rescue of TH+ neurons [1]: around 75% | dose showing significant neuroprotective effect in MPTP model ([1]; IP): 5 mg kg^–1 day^–1 | protection of cerebral cortical neurons, moderate fluid percussion TBI [11]: protect rat cerebral cortical neurons | antidepressant effect [5]: exert antidepressant effects | motor neuron cell death in spinal cord of G93A SOD1 transgenic mice [6]: minimize motor neuron cell death in the spinal cord | protection of neurons in the substantia nigra, MPTP mouse model [7]: protect neurons in the substantia nigra

[N-]=[N+]=NCC(F)Cn1c2ccc(Br)cc2c2cc(Br)ccc21 (stereo not drawn) [compound 11, 9-(3-Azido-2-fluoropropyl)-3,6-dibromo-9H-carbazole]
number of surviving newborn hippocampal neurons (BrdU+ cells) ([3]; 7 days): inactive

Cl.NCC(F)Cn1c2ccc(Br)cc2c2cc(Br)ccc21 (stereo not drawn) [compound 12, 3-(3,6-Dibromo-9H-carbazol-9-yl)-2-fluoropropan-1-amine]
number of surviving newborn hippocampal neurons (BrdU+ cells) ([3]; 7 days): increase in the number of BrdU+ cells compared with vehicle

COc1cccc(NCC(F)Cn2c3ccc(Br)cc3c3cc(Br)ccc32)n1 (stereo not drawn) [compound 15, N-(3-(3,6-Dibromo-9H-carbazol-9-yl)-2-fluoropropyl)-6-methoxypyridin-2-amine]
impact on weight, behavior, or appearance ([10]; up to 10 mg kg^–1 day^–1 for 21 days): no negative impact on the weight, behavior, or appearance | rescue of TH+ neurons [1]: over 85% | dose showing significant neuroprotective effect in MPTP model ([1]; IP): 1 mg kg^–1 day^–1 | number of surviving newborn hippocampal neurons (BrdU+ cells) ([3]; 7 days): approximately doubled | dose at which active in hippocampal neuroprotection ([3]; IP, 7 days): 1 mg kg^–1 day^–1 | dose at which ceiling of efficacy is reached in hippocampal neuroprotection ([3]; IP, 7 days): 10 mg kg^–1 day^–1

NCC(O)Cn1c2ccc(Br)cc2c2cc(Br)ccc21 (stereo not drawn) [compound 16, 1-Amino-3-(3,6-dibromo-9H-carbazol-9-yl)propan-2-ol]
number of surviving newborn hippocampal neurons (BrdU+ cells) ([3]; 7 days): increase in the number of BrdU+ cells compared with vehicle

COc1cccc(NCC(O)Cn2c3ccc(Br)cc3c3cc(Br)ccc32)n1 (stereo not drawn) [compound 17, 1-(3,6-Dibromo-9H-carbazol-9-yl)-3-((6-methoxypyridin-2-yl)amino)propan-2-ol]
number of surviving newborn hippocampal neurons (BrdU+ cells) ([3]; 7 days): increase in the number of BrdU+ cells compared with vehicle
